In the library only some 3.5% were active in any assay of this set; here they are far more common.
MrgX1 allo act: positive allosteric modulators of MrgX1, primary screen, HEK293 cells, Fluo-4 calcium flux | Mas-related G-protein coupled receptor member X1 (Homo sapiens), Q96LB2 | FDSS; hits give high values | B-score at 10 µM | hit rate 0.63% among 310,000 | AID 588675, 2011;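 active means plate-corrected calcium response at least 3 library SD above typical, normal starting fluorescence, not activating the receptor alone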;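 further: compound read alongside a low EC10 to EC30 dose of BAM8-22 agonist; peak minus trough fluorescence over baseline measured at the second addition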
Target sequence (Q96LB2 whole entry, looked up): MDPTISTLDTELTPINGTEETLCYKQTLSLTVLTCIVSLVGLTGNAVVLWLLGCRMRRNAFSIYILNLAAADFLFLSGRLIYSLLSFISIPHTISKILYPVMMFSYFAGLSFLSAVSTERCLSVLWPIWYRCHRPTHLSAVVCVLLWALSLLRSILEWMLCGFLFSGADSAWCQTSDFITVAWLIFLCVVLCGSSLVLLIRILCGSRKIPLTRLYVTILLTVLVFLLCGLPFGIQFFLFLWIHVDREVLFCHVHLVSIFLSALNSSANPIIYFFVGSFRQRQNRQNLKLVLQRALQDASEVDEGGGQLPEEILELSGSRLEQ
RGS4 act: RGS4 potentiators or activators, primary screen, cell-based, HEK293 M3R inducible RGS4, calcium flux | carbachol calcium flux Fluo4; hits give low values | B-score at 10 µM | hit rate 0.92% among 310,000 | AID 463111, 2010;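 active means B-score of the integrated calcium signal more than 4 SD below the library mean, with starting fluorescence not abnormally high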;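 further: negative B-score means reduced calcium response which marks RGS4 activation or potentiation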
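Also added: carbachol at ECmax as muscarinic agonist stimulus; Assay system: HEK293 cells with stable M3R and inducible RGS4; Timing: overnight RGS4 induction, 30 min dye load 37 °C, 20 min compound RT; Measured by: Fluo4-AM (2 µM) calcium-flux fluorescence, kinetic read.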
RGS4 block: RGS4 inhibitors, primary screen, cell-based, HEK293 M3R inducible RGS4, calcium flux; Fluo-4 calcium flux; hits give high values; triggered by carbachol at its EC20; B-score at 10 µM; Regulator of G-protein signaling 4 (Homo sapiens), P49798; AID 463165, 2010; hit rate 0.45% among 310,000;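 active means B-score, a plate-corrected calcium signal, over three deviations above library mean, with baseline fluorescence within five deviations of library mean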;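 further: RGS4 expression induced by doxycycline in cells with stable M3 receptor; B-score is computed from the integrated fluorescence ratio over baseline after carbachol; higher B-score means a larger calcium signal and so more RGS4 inhibition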
Target sequence (P49798 whole entry, looked up): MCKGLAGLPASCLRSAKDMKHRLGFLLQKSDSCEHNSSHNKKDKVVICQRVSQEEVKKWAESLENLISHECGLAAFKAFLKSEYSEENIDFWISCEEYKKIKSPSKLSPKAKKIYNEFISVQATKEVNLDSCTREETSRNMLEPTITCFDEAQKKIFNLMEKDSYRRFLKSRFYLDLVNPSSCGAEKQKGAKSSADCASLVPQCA
MrgX1 agonist: agonists of human MrgX1 receptor, primary screen, HEK293 cells, Fluo-4 calcium flux; Mas-related G-protein coupled receptor member X1 (Homo sapiens), Q96LB2; Fluo-4 calcium fluorescence, agonist mode; hits give high values; B-score at 10 µM; hit rate 0.44% among 310,000; AID 588627, 2011;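 active means calcium response B-score plate-corrected fluorescence ratio at least 3 library SD, with starting fluorescence B-score inside 5 SD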
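Test system: HEK293 cells stably expressing human MrgX1 receptor; amount: 15,000 cells per well; doses: compound delivered in addition one of three; times: overnight plating before 1 h dye loading; detection: Fluo-4 NW calcium-flux fluorescence, kinetic read; read-out basis: B-scored fluorescence response ratio; controls: positive and negative controls per plate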
MrgX1 antagonist: antagonists of human MrgX1 receptor, primary screen, HEK293 cells, Fluo-4 calcium flux; Mas-related G-protein coupled receptor member X1 (Homo sapiens), Q96LB2; BAM8-22 antagonism; hits give low values; B-score at 10 µM; hit rate 1.3% among 310,000;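 active means calcium-response B-score plate-corrected more than 3 library SD below zero, starting fluorescence within 5 deviations, no agonist response on first addition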;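 further: peak minus trough fluorescence over baseline after final BAM8-22 challenge near maximal dose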
MrgX1 PAM conf: MrgX1 positive allosteric modulators, duplicate retest, confirmation, HEK293 cells, Fluo-4 calcium flux. activation (ratio percentage), % at 10 µM. hit rate 13% among 1,200. shares compounds with MrgX1 allo act. Fluo-4 calcium fluorescence, FDSS;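 active means ratio at least 3 SD above the weak peptide control, stable starting fluorescence, no direct agonism earlier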;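 further: compound followed by low BAM8-22 agonist challenge near EC20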
HEK293 Ca flux: nonspecific calcium signal in parental HEK293, confirmation, counter-screen for MrgX1 antagonist project, parental HEK293 cells, Fluo-4 calcium flux. shares compounds with MrgX1 antagonist. Fluo-4 calcium fluorescence, FDSS. fluorescence ratio F(max-min)/F0 at 10 µM. hit rate 2% among 4,000. AID 624111, 2012;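 active means duplicate-averaged calcium fluorescence ratio at least three times the standard deviation of buffer wells, a nonspecific response in parental cells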
HEK293 Ca counter: calcium response in parental HEK293 cells, primary screen, counter-screen for MrgX1 allosteric activator project, cell-based, Fluo-4 calcium flux, duplicate; Fluo-4 fluorescence ratio; hits give high values; AID 624114, 2012; fluorescence ratio F(max-min)/F0 at 10 µM; hit rate 0.4% among 4,000; shares compounds with MrgX1 antagonist;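 active means calcium fluorescence ratio, averaged over duplicates, at least 3 SD of the buffer-well ratio, meaning a nonspecific response in receptor-free cells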;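 further: untransfected parental HEK293 lacking MrgX1 used as counterscreen for MrgX1 allosteric activators; fluorescence change taken during the second addition on a kinetic imager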
HEK293 Ca cntr2: calcium response in parental HEK293 cells, primary screen, counter-screen for MrgX1 agonist project, cell-based, Fluo-4 calcium flux, duplicate, agonist mode. Fluo-4 calcium fluorescence (FDSS); hits give high values. hit rate 8.7% among 4,000. fluorescence ratio F(max-min)/F0 at 10 µM. shares compounds with MrgX1 antagonist;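 active means calcium fluorescence ratio at least three times the spread of buffer wells, meaning a non-specific response in parental cells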
Starred values were filed as active, the others as inactive; i = inactive; · = not tested or not shown.

SMILES	MrgX1 allo act	RGS4 act	RGS4 block	MrgX1 agonist	MrgX1 antagonist	MrgX1 PAM conf	HEK293 Ca flux	HEK293 Ca counter	HEK293 Ca cntr2
C=CCN(CC=C)C(=S)NC(=O)c1ccc(C)c(Br)c1	8.3*	i	i	i	i	i	i	i	i
CCc1c(O)nc(SCC(=O)Nc2ccc(OC)cc2)n(C2CCCCC2)c1=O	i	i	i	i	i	·	·	·	·
CCOC(=O)Cc1csc(NC(=O)c2ccc(Br)o2)n1	16*	i	i	i	i	i	i	i	i
C=CCCCCc1nc2ccccc2c(=O)n1N	i	i	i	i	i	·	·	·	·
COc1cc(CNn2cn[nH]c2=S)cc(Br)c1OCc1ccccc1F	6.5*	i	i	i	i	i	i	i	i
CC(C)C[C@H](NC(=O)N1CCn2c1nc1ccccc12)C(=O)NCc1ccc2c(c1)OCO2	i	i	i	i	i	·	·	·	·
Cc1ccc(S(=O)(=O)Oc2ccc(/C=C3\C(=N)N4N=C(S(C)(=O)=O)SC4=NC3=O)cc2)cc1	i	i	i	i	i	·	·	·	·
CCOCC(=O)Nc1ccc(S(=O)(=O)NCC2CCCO2)cc1 (stereo not given)	11*	i	i	i	i	i	i	i	i
Cc1ccc(-c2cn(-c3ccccc3)c3[n+]2CCCS3)cc1	i	i	i	i	i	·	·	·	·
CCc1cccc(OCC(=O)Nc2ccccc2N2CCCC2)c1	19*	i	i	i	i	i	i	i	i
C=CCOc1c(CCC)cc(CCC)cc1C(N)=O	24*	i	i	i	i	i	i	i	i
Cc1ccc(OCC(=O)Nc2ccc(N3CCN(C(=O)c4ccco4)CC3)cc2)cc1C	10*	i	i	i	i	i	i	i	i
COc1cc(C(=O)Nc2c(C)cc(C)cc2C)c(Br)c(OC)c1OC	i	i	i	i	i	·	·	·	·
COc1cccc(NC(=O)CN(C)C(=O)c2cc(-c3ccccc3)nc3ccccc23)c1	i	i	i	i	i	·	·	·	·
Cc1cc(N)n2ncc(-c3ccc(F)cc3)c2n1	i	i	i	i	i	·	·	·	·
O=C1NN(c2ccccc2)C(=O)/C1=C/c1ccc(-c2ccc(C(=O)O)cc2)o1	i	i	i	i	i	·	·	·	·
COc1cccc(/C=N/n2c(SC)nnc2-c2ccccc2)c1O	20*	i	i	i	i	154%*	i	i	i
Cc1ccc(C(=O)N(Cc2ccccc2)C(C)(C)C)cc1C	i	i	i	i	i	·	·	·	·
CC(Oc1ccc(F)cc1)C(=O)Nc1ccccc1N1CCCCC1 (stereo not given)	12*	i	i	i	i	i	i	i	i
Cc1ccc(OCC(=O)Nc2ccccc2N2CCOCC2)c(C)c1	9.9*	i	i	i	i	i	i	i	i
COc1cc(OC)c(OC)cc1NC(=O)CC1COc2ccccc2O1 (stereo not given)	i	i	i	i	i	·	·	·	·
CCOC(=O)C1=C(O)CSC1=Nc1cccc2ccccc12	i	i	i	i	i	·	·	·	·
N#Cc1cc2c(cc1NC(=O)CCn1cnnn1)OCO2	i	i	i	i	i	·	·	·	·
CN1CCN(C(=O)C2=C[C@H](c3ccccc3)C[C@H](OCc3ccc(CO)cc3)O2)CC1	i	i	i	i	i	·	·	·	·
COc1ccc(CNC(=O)CSc2nc3ccc(C)cc3[nH]2)cc1OC	i	i	i	i	i	·	·	·	·
SMILES	MrgX1 allo act	RGS4 act	RGS4 block	MrgX1 agonist	MrgX1 antagonist	MrgX1 PAM conf	HEK293 Ca flux	HEK293 Ca counter	HEK293 Ca cntr2
N#CCSc1ncnc2ccccc12	i	i	i	i	i	·	·	·	·
COc1cc(NC(=O)C2COc3ccccc3O2)c(OC)cc1Cl (stereo not given)	i	i	i	i	i	·	·	·	·
Cc1cccc(NC(=O)CCCCCN2C(=O)[C@@H]3Cc4ccccc4CN3C2=O)c1	i	i	i	i	i	·	·	·	·
COc1cc(C)c(NC(c2ccccc2)c2ccccc2)cc1OC	8.7*	i	i	i	i	i	i	i	i
CCc1cc(=O)oc2cc(C)cc(OCC(=O)NCCCN3CCOCC3)c12	i	i	i	i	i	·	·	·	·
CC/C(=C\C(=O)c1cccnc1)Nc1ccc(C)c(C)c1	8.7*	i	i	i	i	i	i	i	i
COc1ccc(C(=O)c2ccc(N(C)C)cc2)c(OC)c1	8.7*	i	i	i	i	i	i	i	i
CS(=O)(=O)N(CC(=O)N1CCN(c2ccc(F)cc2)CC1)c1ccc(F)c(Cl)c1	6.8*	i	i	i	i	i	i	i	i
O=C1CC2(CCN(C(=O)C3CC(=O)N(c4ccccc4)C3)CC2)Oc2ccccc21 (stereo not given)	i	i	i	i	i	·	·	·	·
Nc1cc(Cl)ccc1Oc1ccc2ccccc2c1	i	i	i	i	i	·	·	·	·
CCOC(=O)c1ccc(NC(=O)c2ccccc2[N+](=O)[O-])cc1	i	i	i	i	i	·	·	·	·
Cc1nc2c(C#N)cnn2c2c1CCN2CC1CCCO1 (stereo not given)	7.2*	i	i	i	i	i	i	i	i
COc1ccc(-c2cc(C(F)(F)F)n3ncc(C(=O)N(C)Cc4ccccc4)c3n2)cc1	6.9*	i	i	i	i	i	i	i	i

From PubChem
